pIC50: −log10 of the molar value.
How the values were obtained:
[1] = Inhibition of CREB kinase-inducible domain/CREB binding protein KID-interacting domain interaction after 20 to 24 hrs by luciferase reporter gene assay
[2] = Inhibition of CREB expressed in HEK293T cells assessed as inhibition of forskolin-stimulated CRE transcription incubated for 30 mins prior to forskolin-stimulation measured after 4.5 hrs by luciferase reporter gene assay; format: cell-based; details: HEK-293T
In short: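 HEK293T cells transfected with pCRE-RLuc (Lipofectamine 2000), replated after 3 h at 1-2 × 10^4 cells/well and attached overnight. Compounds at various concentrations added 30 min before forskolin (10 μM final), then 4.5 h at 37 °C. Lysate Renilla luciferase read with benzyl-coelenterazine (pH 7.4, 10 μg/mL), normalized to Bradford-dye protein (RLU/μg). IC50 from non-linear regression.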

SMILES | pIC50 [1] | pIC50 [2]
Clc1ccc(Nc2noc3cc4ccccc4cc23)cc1 | < 4.30 | 4.61
O=c1oc2cc3ccccc3cc2c(=O)n1-c1ccc(Cl)cc1 | < 4.30 | 4.51
O=C(Nc1ccc(Cl)cc1)c1cc2ccccc2cc1O | 5.54 | 5.64

Further lines, results first:

pIC50 [1] | pIC50 [2] | SMILES
5.06 | 5.32 | Clc1ccc(Nc2n[nH]c3cc4ccccc4cc23)cc1
5.28 | < 4.30 | Cn1nc(Nc2ccc(Cl)cc2)c2cc3ccccc3cc21
5.02 | 4.72 | Clc1ccc(Nc2ncnc3cc4ccccc4cc23)cc1
< 4.30 | < 4.30 | O=c1[nH]c2cc3ccccc3cc2c(=O)n1-c1ccc(Cl)cc1

Reference: ChEMBL document CHEMBL2046293, “Design, synthesis, and biological evaluation of conformationally constrained analogues of naphthol AS-E as inhibitors of CREB-mediated gene transcription” (J Med Chem, 2012)
